TDP2 absorb: TDP2 (human) inhibition, absorbance primary screen; recombinant TDP2, T5PNP hydrolysis, p-nitrophenol absorbance 415 nm; inhibition, % at 12.8 µM; 370,000 tested, 0.34% active;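 active = inhibition above the mean of all tested compounds plus 3 SD, set per campaign, cut at about 25% in these data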
Target sequence (O95551 whole entry, looked up): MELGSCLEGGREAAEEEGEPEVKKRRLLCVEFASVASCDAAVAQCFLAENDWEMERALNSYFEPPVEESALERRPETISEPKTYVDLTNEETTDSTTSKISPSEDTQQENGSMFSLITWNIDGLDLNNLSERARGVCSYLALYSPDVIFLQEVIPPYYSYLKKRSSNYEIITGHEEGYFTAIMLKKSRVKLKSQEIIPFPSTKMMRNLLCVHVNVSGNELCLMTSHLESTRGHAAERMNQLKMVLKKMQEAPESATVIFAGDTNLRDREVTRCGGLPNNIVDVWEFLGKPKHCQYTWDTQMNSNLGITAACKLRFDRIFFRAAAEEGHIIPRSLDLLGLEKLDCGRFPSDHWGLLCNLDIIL
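Read-out basis: percent inhibition. System: recombinant human TDP2. Buffer or medium: Mg2+-containing Tris-HCl buffer, pH 7.5. Repeats: single replicate. Timing: reaction 2 h, 37 °C. Benchmarks: high control without enzyme, low control DMSO plus TDP2. Probe or stimulus: 5 mM T5PNP. Doses: 12.8 µM only. Measured by: epi absorbance of p-nitrophenol freed from T5PNP by hydrolysis.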
LEDGF integ inh: blocks HIV-1 LEDGF/p75-dependent DNA integration. TR-FRET IN-LEDGF/p75 DNA integration, Eu/Cy5. inhibition, % at 3.7 µM. 370,000 tested, 0.64% active;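 active = inhibition above the screen-wide mean plus 3 SD, cut at about 13% in these data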;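 also: signal is the Cy5 over europium emission ratio at 671 and 618 nm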
UHRF1 MBD2 ctr: human UHRF1 methylated DNA binding inhibitors; 370,000 tested, 0.75% active; AID 687016; Q96T88; UHRF1 binding to methylated oligo, TR-FRET; inhibition, % at 4.4 µM; in the data active = inhibition above about 21%;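 also: UHRF1 SRA domain binding a hemimethylated CpG hairpin DNA probe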
MBD2 inh: blocks human MBD2 binding to methylated DNA; TR-FRET, MBD2 binding to methylated oligonucleotide; 370,000 tested, 0.31% active; Q9UBB5; inhibition, % at 4.4 µM; AID 686964; in the data active = inhibition above about 13%
IN multimer up: activates HIV-1 integrase multimerization in LEDGF counter-screen | shares compounds with LEDGF integ inh | TR-FRET HIV-1 integrase multimerization, biochemical | activation, % at 7.7 µM | 2,000 tested, 17% active; in the data active = activation above about 8.9%
TR-FRET interf: optically interferes with TR-FRET readout in LEDGF counter-screen; TR-FRET optical interference counterscreen, HIV-1 IN multimerization; inhibition, % at 7.7 µM; 2,000 tested, under 10 active; shares compounds with LEDGF integ inh; AID 1053135;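 active = inhibition above the mean over all tested compounds plus 3 SD, which no compound reached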
LEDGF integ conf: LEDGF/p75-dependent HIV-1 integration inhibition, confirmation; inhibition, % at 3.7 µM; shares compounds with LEDGF integ inh; TR-FRET LEDGF/p75-dependent HIV-1 integration, biochemical; 2,000 tested, 36% active; in the data active = inhibition above about 14%
Each line names hits and unclear results; the compound was inactive in the other large screens (follow-up assays come after a bar, where shown). An excerpt weighted towards active compounds, which were near 1.6% of everything screened.

O=C(Cn1c(-c2ccccc2Cl)nc2ccccc21)Nc1cccc(Cl)c1	none
CC(=O)N1CCN(c2ccc(NCc3ccc4c(c3)OCO4)cc2)CC1	none
O=C(c1ccco1)N1CCN(S(=O)(=O)/C=C/c2ccccc2)CC1	none
CN(C)c1ccc(N2C(=O)CSC2=S)cc1	LEDGF integ inh 21 | IN multimer up inactive | TR-FRET interf inactive | LEDGF integ conf inactive
O=C(CN1CCN(S(=O)(=O)c2ccc(Cl)cc2)CC1)NC1CC1	LEDGF integ inh 33.9 | IN multimer up inactive | TR-FRET interf inactive | LEDGF integ conf inactive
CCCCCCSc1ccc([C@H]2N[C@@](Cc3ccccc3)(C(=O)OC)[C@H]3C(=O)N(CC)C(=O)[C@@H]23)cc1	none
CC(=O)N1CCC(N2CCN(c3ccccc3F)CC2)CC1	LEDGF integ inh 40.5 | IN multimer up inactive | TR-FRET interf inactive | LEDGF integ conf inactive
O=C(CCc1n[nH]c(=O)[nH]c1=O)N/N=C/c1ccco1	LEDGF integ inh 15 | IN multimer up inactive | TR-FRET interf inactive | LEDGF integ conf inactive
COC(=O)C1=C(C)N(Cc2ccccc2)C(=O)N[C@H]1c1cccc(F)c1	none
O=C(CSc1nc2ccccc2n1CCc1ccccc1)N1CCOCC1	none
COc1ccc(-c2nnc(SCC(=O)O)n2Cc2ccccc2)cc1	none
Cc1cccc(CSc2nc3c(c(=O)[nH]2)CCC3)c1	none
CC(=O)c1c(C)[nH]c(C(=O)OCC(=O)Nc2cccnc2Cl)c1C	LEDGF integ inh 24 | IN multimer up inactive | TR-FRET interf inactive | LEDGF integ conf inactive
CN(C)c1ccc(N2C(=O)CC(c3ccccc3)CC2=O)cc1	none
O=C(O)/C=C/C(=O)N1N=C(c2ccco2)CC1c1ccco1 (stereo not given)	LEDGF integ inh 51.3 | IN multimer up inactive | TR-FRET interf inactive | LEDGF integ conf inactive
Cc1ccc(NC(=O)CCc2ccccc2)cc1C	LEDGF integ inh 72.4 | IN multimer up inactive | TR-FRET interf inactive | LEDGF integ conf inactive
COc1ccc(CNC(=O)CSc2nnc3c(n2)[nH]c2ccc(OC)cc23)cc1	none
C=CCSc1nnc(NC(=O)C23CC4CC(CC(NC(C)=O)(C4)C2)C3)s1	none
Cc1ccccc1NC(=O)c1sc2nc3c(c(-c4ccco4)c2c1N)CCC3	LEDGF integ inh 46.1 | IN multimer up inactive | TR-FRET interf inactive | LEDGF integ conf inactive
C/C=C/COC(=O)c1[nH]c2c(c1C)C(=O)CC(c1ccco1)C2 (stereo not given)	LEDGF integ inh 18 | IN multimer up inactive | TR-FRET interf inactive | LEDGF integ conf 21
O=C(CN1CCCCC1)NNc1nc(-c2ccccc2)c2cc(Br)ccc2n1	LEDGF integ inh 19 | IN multimer up inactive | TR-FRET interf inactive | LEDGF integ conf inactive
COc1ccc2nc(NC(=O)c3ccccc3F)sc2c1	LEDGF integ inh 16.2 | IN multimer up inactive | TR-FRET interf inactive | LEDGF integ conf inactive
Cc1ccc(C)c(NC(=O)CSc2sc3c(O)cc(=O)[nH]c3c2C#N)c1	none
CC1CN(C(=O)c2nn(C)cc2[N+](=O)[O-])CC(C)O1 (stereo not given)	LEDGF integ inh 42.3 | IN multimer up inactive | TR-FRET interf inactive | LEDGF integ conf inactive
Cc1ccc(-c2nc(NCc3ccc(F)cc3)n(S(C)(=O)=O)n2)cc1	LEDGF integ inh 13.7 | IN multimer up inactive | TR-FRET interf inactive | LEDGF integ conf inactive
O=c1c2cc(Cl)ccc2oc2nc3n(c(=O)c12)CCCS3	LEDGF integ inh 22.5 | IN multimer up inactive | TR-FRET interf inactive | LEDGF integ conf 26.8
COC(=O)CCC[C@H](C)[C@@H](NS(=O)(=O)c1ccc(C)cc1)C(C)(C)C	LEDGF integ inh 40 | IN multimer up inactive | TR-FRET interf inactive | LEDGF integ conf inactive

Bioassay records deposited in PubChem by The Scripps Research Institute Molecular Screening Center.
